From publication PMC8841436 (Clinical and Translational Science, 2021)

Columns and labels:
[1] = Plasma protein binding by equilibrium dialysis; assay type: in vitro ADME; conditions: human
[2] = tested on: healthy volunteers; assay: Phase 1 safety and tolerability; assay type: in vivo, human; conditions: for Diarrhea, participants with adverse event / Headache, participants with adverse event: part B MAD
[3] = tested on: experimental autoimmune encephalomyelitis; assay: Experimental autoimmune encephalomyelitis; assay type: in vivo; conditions: EAE mouse model; unpublished data
[4] = Plasma pharmacokinetics, part A; assay type: in vivo, human; conditions: for half-life / Tmax / AUC(0-inf) / AUC(0-t) / Cmax: human, in vivo
[5] = tested on: lymphocyte subpopulations (T/B/NK/monocyte counts); assay: Flow cytometry analysis of immune cell subsets in whole blood, part B; assay type: in vivo, human
Method in brief: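 Healthy volunteers got oral liquid test compound (7.5, 15, 30, 60 or 90 mg) or matching placebo once daily for 10 days, fasted. Whole blood was drawn predose on days 1, 4 and 10. Flow cytometry counted T, B, NK and monocytes with CD3, CD4, CD8, CD14, CD19 and CD16/56 antibodies. Naïve (CD19+ CD27-) and memory (CD19+ CD27+) B cells were also counted. Error bars are SD.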

[6] = Plasma pharmacokinetics, part B; conditions: human, in vivo, n = 8
[7] = Urine pharmacokinetics, 60 mg cohort part A; assay type: in vivo, human
[8] = 7.5 mg q.d. 10 days, 8 participants
[9] = 15 mg q.d. 10 days, 8 participants
[10] = 30 mg q.d. 10 days, 8 participants
[11] = 60 mg q.d. 10 days, 8 participants
[12] = 90 mg q.d. 10 days, 8 participants
[13] = all tolebrutinib doses, 40 participants

In the case of `C=CC(=O)N1CCC[C@@H](n2c(=O)n(-c3ccc(Oc4ccccc4)cc3)c3c(N)nccc32)C1` [tolebrutinib], the fraction unbound [1] is reported as ~0.065, the “Serious treatment-emergent adverse events” value ([2]; part A (SAD)) is reported as “no serious treatment‐emergent adverse events” and the Tolerability ([2]; part A (SAD), single doses 5-120 mg) is reported as “well‐tolerated”. The “Severity of treatment-related TEAEs” value ([2]; part B (MAD), all combined dose groups) was “mild”, the “Diarrhea, participants with adverse event” value (from here on “Diarrhea, participants”) [2, 8] was 1 and the “Headache, participants with adverse event” value (“Headache, participants” for short) [2, 8] was 2. The “Diarrhea, participants” value [2, 9] was 1, the “Headache, participants” value [2, 9] was 1 and the “Diarrhea, participants” value [2, 10] was 2. For the same compound, the “Headache, participants” value [2, 10] was 1, the “Diarrhea, participants” value [2, 11] was 0 and the “Headache, participants” value [2, 11] was 0. For the same compound, the “Diarrhea, participants” value [2, 12] was 5, the “Headache, participants” value [2, 12] was 0 and the “Diarrhea, participants” value [2, 13] was 9. For the same compound, the “Headache, participants” value [2, 13] was 4, the “Protection from disease induction” value [3] was “dose‐dependent protection” and the “half‐life (mean)” value ([4]; after oral administration, fasting, across doses) was 1.5 to 2 h. For the same compound, the “Dose proportionality of exposure” value ([4]; dose levels between 15 and 60 mg) was “approximately dose proportional”, the half-life ([4]; half‐life, plasma, as summarised in CSF section) was 1.5 to 2 h and the Tmax ([4]; po) was ~1 h. For the same compound, the AUC(0-inf) ([4]; po, 5 mg) was 1.39 ng·h/mL, the AUC(0-t) ([4]; po, 5 mg) was 0.57 ng·h/mL and the Cmax ([4]; po, 5 mg) was 0.369 ng/mL. It also gave a Tmax ([4]; po, 5 mg) of 1 h, a half-life ([4]; po, 5 mg, t 1/2, SAD, single oral 5 mg, fasting, mean, n = 6) of 1.92 h and an AUC(0-inf) ([4]; po, 15 mg) of 4.06 ng·h/mL. For the same compound, the AUC(0-t) ([4]; po, 15 mg) was 3.67 ng·h/mL, the Cmax ([4]; po, 15 mg) was 1.97 ng/mL and the Tmax ([4]; po, 15 mg) was 1 h. It also gave a half-life ([4]; po, 15 mg, t 1/2, SAD, single oral 15 mg, fasting, mean, n = 6) of 1.39 h, an AUC(0-inf) ([4]; po, 30 mg) of 6.46 ng·h/mL and an AUC(0-t) ([4]; po, 30 mg) of 6.04 ng·h/mL. The Cmax ([4]; po, 30 mg) was 3.12 ng/mL, the Tmax ([4]; po, 30 mg) was 1 h and the half-life ([4]; po, 30 mg, t 1/2, SAD, single oral 30 mg, fasting, mean, n = 6) was 1.47 h. The AUC(0-inf) ([4]; po, 60 mg) was 15.9 ng·h/mL, the AUC(0-t) ([4]; po, 60 mg) was 15.6 ng·h/mL and the Cmax ([4]; po, 60 mg) was 6.89 ng/mL. For the same compound, the Tmax ([4]; po, 60 mg) was 1.5 h, the half-life ([4]; po, 60 mg, t 1/2, SAD, single oral 60 mg, fasting, mean, n = 6) was 1.67 h and the AUC(0-inf) ([4]; po, 120 mg) was 62.6 ng·h/mL. The AUC(0-t) ([4]; po, 120 mg) was 61.6 ng·h/mL, the Cmax ([4]; po, 120 mg) was 32.3 ng/mL and the Tmax ([4]; po, 120 mg) was 1 h. For the same compound, the half-life ([4]; po, 120 mg, t 1/2, SAD, single oral 120 mg, fasting, mean, n = 6) was 2.18 h, the “Dose proportionality of Cmax and AUC (power model)” value ([4]; single doses 5 to 120 mg) was “more than dose proportional” and the “circulating total B cell levels (both naïve and memory B cells)” value ([5]; day 4 and day 10, all part B cohorts) was “Elevated”. The B cell depletion ([5]; part B MAD) was “did not result in B cell depletion”, the “other immune cell populations: T cells (total CD3, CD4, CD8), monocytes, NK” value ([5]; part B MAD) was “No changes” and the AUC ([6]; 7.5 mg, AUC0‐24, MAD 7.5 mg q.d., Day 1, mean) was 2.12 ng·h/mL. For the same compound, the AUC ([6]; 7.5 mg, AUC0‐24, MAD 7.5 mg q.d., Day 10, mean) was 3.07 ng·h/mL, the Cmax ([6]; 7.5 mg, MAD 7.5 mg q.d., Day 1, mean) was 1.17 ng/mL and the Cmax ([6]; 7.5 mg, MAD 7.5 mg q.d., Day 10, mean) was 1.32 ng/mL. For the same compound, the Tmax ([6]; 7.5 mg, MAD 7.5 mg q.d., Day 1, median (min – max)) was 1 h, the Tmax ([6]; 7.5 mg, MAD 7.5 mg q.d., Day 10, median (min – max)) was 1 h and the half-life ([6]; 7.5 mg, t 1/2, MAD 7.5 mg q.d., Day 1, mean) was 1.45 h. For the same compound, the half-life ([6]; 7.5 mg, t 1/2, MAD 7.5 mg q.d., Day 10, mean) was 1.57 h, the AUC ([6]; 15 mg, AUC0‐24, MAD 15 mg q.d., Day 1, mean) was 3.82 ng·h/mL and the AUC ([6]; 15 mg, AUC0‐24, MAD 15 mg q.d., Day 10, mean) was 5.85 ng·h/mL. It also gave a Cmax ([6]; 15 mg, MAD 15 mg q.d., Day 1, mean) of 1.96 ng/mL, a Cmax ([6]; 15 mg, MAD 15 mg q.d., Day 10, mean) of 2.51 ng/mL and a Tmax ([6]; 15 mg, MAD 15 mg q.d., Day 1, median (min – max)) of 1 h. The Tmax ([6]; 15 mg, MAD 15 mg q.d., Day 10, median (min – max)) was 1 h, the half-life ([6]; 15 mg, t 1/2, MAD 15 mg q.d., Day 1, mean) was 1.4 h and the half-life ([6]; 15 mg, t 1/2, MAD 15 mg q.d., Day 10, mean) was 1.68 h. It also gave an AUC ([6]; 30 mg, AUC0‐24, MAD 30 mg q.d., Day 1, mean) of 9.67 ng·h/mL, an AUC ([6]; 30 mg, AUC0‐24, MAD 30 mg q.d., Day 10, mean) of 14.9 ng·h/mL and a Cmax ([6]; 30 mg, MAD 30 mg q.d., Day 1, mean) of 6.25 ng/mL. It also gave a Cmax ([6]; 30 mg, MAD 30 mg q.d., Day 10, mean) of 7.46 ng/mL, a Tmax ([6]; 30 mg, MAD 30 mg q.d., Day 1, median (min – max)) of 0.75 h and a Tmax ([6]; 30 mg, MAD 30 mg q.d., Day 10, median (min – max)) of 1 h. It also gave a half-life ([6]; 30 mg, t 1/2, MAD 30 mg q.d., Day 1, mean) of 1.6 h, a half-life ([6]; 30 mg, t 1/2, MAD 30 mg q.d., Day 10, mean) of 2.02 h and an AUC ([6]; 60 mg, AUC0‐24, MAD 60 mg q.d., Day 1, mean) of 24.3 ng·h/mL. For the same compound, the AUC ([6]; 60 mg, AUC0‐24, MAD 60 mg q.d., Day 10, mean) was 18.2 ng·h/mL, the Cmax ([6]; 60 mg, MAD 60 mg q.d., Day 1, mean) was 8.47 ng/mL and the Cmax ([6]; 60 mg, MAD 60 mg q.d., Day 10, mean) was 6.69 ng/mL. For the same compound, the Tmax ([6]; 60 mg, MAD 60 mg q.d., Day 1, median (min – max)) was 1.25 h, the Tmax ([6]; 60 mg, MAD 60 mg q.d., Day 10, median (min – max)) was 1.5 h and the half-life ([6]; 60 mg, t 1/2, MAD 60 mg q.d., Day 1, mean) was 1.98 h. For the same compound, the half-life ([6]; 60 mg, t 1/2, MAD 60 mg q.d., Day 10, mean) was 2.37 h, the AUC ([6]; 90 mg, AUC0‐24, MAD 90 mg q.d., Day 1, mean) was 35.5 ng·h/mL and the AUC ([6]; 90 mg, AUC0‐24, MAD 90 mg q.d., Day 10, mean) was 56.6 ng·h/mL. For the same compound, the Cmax ([6]; 90 mg, MAD 90 mg q.d., Day 1, mean) was 19.3 ng/mL, the Cmax ([6]; 90 mg, MAD 90 mg q.d., Day 10, mean) was 21.7 ng/mL and the Tmax ([6]; 90 mg, MAD 90 mg q.d., Day 1, median (min – max)) was 1 h. For the same compound, the Tmax ([6]; 90 mg, MAD 90 mg q.d., Day 10, median (min – max)) was 1.5 h, the half-life ([6]; 90 mg, t 1/2, MAD 90 mg q.d., Day 1, mean) was 2.1 h and the half-life ([6]; 90 mg, t 1/2, MAD 90 mg q.d., Day 10, mean) was 2.83 h. The CL renal ([7]; human, urine, po, 60 mg) was ~5 mL/min and the “total mean amount recovered unchanged in urine” value ([7]; single oral 60 mg, fasted, after 12 h) was 4.2 µg.
